ChEMBL document CHEMBL5715960, “Epigenetic Co-Deregulation of EZH2/TET1 is a Senescence-Countering, Actionable Vulnerability in Triple-Negative Breast Cancer” (Theranostics, 2019)
Activity calls are given as the source filed them. The calls are words filed in the database; no cut-off is given here.

Experiments:
[1] = test system: MDA-MB-436; experiment: Antiproliferative activity against human MDA-MB-436 cells at 0.5 to 2 uM for 2 days by Guava viacount assay; type: functional, cell-based; conditions: dose 0.5-2 µM, time 2.0 day
Outline: (§1)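 Cells plated at 2 × 10^4 (24-well) or 1 × 10^5 (12-well), exposed to a range of GSK343 concentrations for 2 days against DMSO solvent control; cell number and viability read by Guava ViaCount flow cytometry, relative to DMSO. Triplicate; mean ± SD.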

[2] = test system: MDA-MB-361; experiment: Cytotoxicity against human MDA-MB-361 cells at 0.5 to 2 uM for 2 days by Guava viacount assay; type: toxicity, cell-based; conditions: mda-mb-361, 48 h, dose 0.5-2 µM, time 2 day; outline: as §1
[3] = test system: SK-BR-3; experiment: Cytotoxicity against human SK-BR-3 cells assessed as increase in cell death at 10 uM for 2 days by Guava viacount assay; type: toxicity, cell-based; conditions: sk-br-3, 48 h, time 2 day; outline: as §1
[4] = test system: MDA-MB-361; experiment: Cytotoxicity against human MDA-MB-361 cells assessed as increase in cell death at 10 uM for 2 days by Guava viacount assay; type: toxicity, cell-based; conditions: mda-mb-361, 48 h, time 2 day; outline: as §1
[5] = test system: BT-474; experiment: Cytotoxicity against human BT-474 cells assessed as increase in cell death at 10 uM for 2 days by Guava viacount assay; type: toxicity, cell-based; conditions: bt-474, 48 h, time 2 day; outline: as §1
[6] = test system: BT-474; experiment: Induction of cell cycle arrest in human BT-474 cells assessed as accumulation of cells at S phase measured at 2 uM by BrdU/PI staining based flow cytometric analysis (reference value: 28.6%); type: functional
[7] = test system: MDA-MB-453; experiment: Antiproliferative activity in human MDA-MB-453 cells assessed as increase in SA-beta-gal positive cells at 2 uM for 5 days by SA-beta-gal staining analysis; type: functional, cell-based; conditions: time 5.0 day
Outline: (§2)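 GSK343 2 µM or DMSO for 5 days, then chromogenic SA-β-gal staining and counting of positive cells. Triplicate; mean ± SD.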

[8] = test system: SK-BR-3; experiment: Antiproliferative activity in human SK-BR-3 cells assessed as increase in SA-beta-gal positive cells at 2 uM for 5 days by SA-beta-gal staining analysis; type: toxicity, cell-based; conditions: sk-br-3, 120 h, time 5 day; outline: as §2
[9] = test system: BT-474; experiment: Upregulation of TP53 gene in human BT-474 cells at 2 uM by qRT-PCR analysis; type: functional, cell-based
Outline: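 Relative transcript levels measured by qRT-PCR in cells treated with 2 µM inhibitor, normalised to DMSO-treated control cells. Triplicate experiments unless stated otherwise; mean ± SD reported; unpaired two-tailed Student's t-test at p < 0.05.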

[10] = test system: BT-474; experiment: Effect on human BT-474 cells assessed as increase in TET3 transcription by qRT-PCR analysis; type: functional, cell-based
Outline: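 qRT-PCR of TET1, TET2 and TET3 transcripts in breast cancer cells exposed to GSK343 (2 µM unless otherwise indicated), shown relative to DMSO-treated cells. Mean ± SD, triplicate unless stated.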

[11] = test system: MDA-MB-231; experiment: Effect on human MDA-MB-231 cells assessed as increase in global 5hmc level by dot analysis; type: functional, cell-based
Outline: (§3)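 Global 5hmC measured by dot blot on genomic DNA from cells given GSK343 or carrying EZH2 knock-down, with DMSO or scrambled shRNA as controls. DNA denatured in 0.1 M NaOH at 99 °C for 5 min, then neutralized with ammonium sulfate pH 7.0. 5 µg spotted, UV-crosslinked, probed with anti-5hmC for 1 h at room temperature, ECL detection, dot intensity quantified. Mean ± SD.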

[12] = test system: MDA-MB-436; experiment: Effect on human MDA-MB-436 cells assessed as increase in global 5hmc level by dot analysis; type: functional, cell-based; outline: as §3
[13] = test system: MDA-MB-231; experiment: Downregulation of EZH2 in human MDA-MB-231 cells at 2 uM for 2 days by immunoblot analysis; type: functional, cell-based; conditions: time 2.0 day
[14] = test system: MDA-MB-231; experiment: Upregulation of […] signalling in human MDA-MB-231 cells at 2 uM for 2 days by immunoblot analysis; type: functional, cell-based; conditions: time 2.0 day
[15] = test system: MDA-MB-436; experiment: Upregulation of […] signalling in human MDA-MB-436 cells at 2 uM for 2 days by immunoblot analysis; type: functional, cell-based; conditions: time 2.0 day
[16] = test system: MDA-MB-436; experiment: Effect on […] in human MDA-MB-436 cells assessed as repression in TET1 promoter H3K27me3 by ChiP-qPCR analysis; type: functional, cell-based
Outline: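 ChIP-qPCR on MDA-MB-231 and MDA-MB-436 cells exposed to GSK343 or DMSO. Chromatin pulled down with anti-H3K27me3 antibody and amplified with primers specific for the TET1 promoter. Input (no immunoprecipitation) serves as internal control and anti-IgG as negative control. Mean ± SD, triplicate unless stated.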

[17] = test system: MDA-MB-231; experiment: Antiproliferative activity in human MDA-MB-231 cells expressing vector assessed as increase in SA-beta-gal positive cells by SA-beta-gal staining analysis (reference value: 6.5+/-4%); type: functional
[18] = test system: MDA-MB-231; experiment: Effect on human MDA-MB-231 cells expressing shTET1 assessed as reduction in PCNA by immunoblot analysis; type: functional, cell-based
[19] = test system: MDA-MB-436; experiment: Effect on human MDA-MB-436 cells expressing shTET1 assessed as increase in p53 cascade by immunoblot analysis; type: functional, cell-based
[20] = test system: MDA-MB-231; experiment: Effect on human MDA-MB-231 cells expressing shTET1 assessed as increase in H3K9me3 cascade by immunoblot analysis; type: functional, cell-based
[21] = test system: MCF7; experiment: Effect on human MCF7 cells assessed as decrease in H3K27me3 level at 2 uM in presence of adriamycin by immunoblot analysis; type: functional, cell-based
Outline: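 Immunoblot of MDA-MB-231 and MCF7 lysates after 0.005 µg/ml adriamycin with or without 2 µM GSK343, or DMSO. α-Tubulin and total H3 used as loading controls.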

[22] = test system: MDA-MB-231; experiment: Effect on human MDA-MB-231 cells assessed as apoptotic phenotype by measuring increase in BAX expression level at 2 uM in presence of adriamycin by immunoblot analysis; type: functional, cell-based
Outline: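 Immunoblot of cell lysates after 0.05 µg/ml adriamycin alone, with 2 µM GSK343, or DMSO. α-Tubulin and total H3 used as loading controls.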

[23] = test system: MDA-MB-231; experiment: In vivo activation of TET1 in Crl:NU-Foxn1-nu/nu mouse xenografted with human MDA-MB-231 cells at 5 mg/kg, ip in presence of adriamycin treated for 21 days; type: functional, organism-based; conditions: time 21.0 day
[24] = test system: MDA-MB-436; experiment: In vivo activation of p53 expression in Crl:NU-Foxn1-nu/nu mouse xenografted with human MDA-MB-436 cells at 5 mg/kg, ip in presence of adriamycin treated for 21 days; type: functional, organism-based; conditions: time 21.0 day
[25] = test system: MDA-MB-436; experiment: […] in human MDA-MB-436 cells xenografted in Crl:NU-Foxn1-nu/nu mouse […] administered at 5 mg/kg, ip in presence of adriamycin treated for 21 days by SA-beta-gal staining analysis; type: functional, organism-based; conditions: time 21.0 day
Outline: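 SA-β-gal staining of xenograft tumors. Twice-weekly intraperitoneal GSK343 5 mg/kg, adriamycin 1 mg/kg, the combination, or DMSO, started at a tumor volume of about 50 mm3 and continued for 21 days.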

[26] = test system: MDA-MB-231; experiment: Effect on human MDA-MB-231 cells assessed as increase in TET1 protein level by qRT-PCR analysis

Structure (SMILES): CCCc1cc(C)[nH]c(=O)c1CNC(=O)c1cc(-c2ccnc(N3CCN(C)CC3)c2)cc2c1cnn2C(C)C
- Activity [1]: Active
- Activity [2]: Non-Toxic
- Activity [3]: Non-Toxic
- Activity [4]: Non-Toxic
- Activity [5]: Non-Toxic
- Activity [6]: 26.8%
- Activity [7]: Active
- Activity [8]: Non-Toxic
- Activity [9]: inactive
- Activity [10]: inactive
- Activity [11]: Active
- Activity [12]: Active
- Activity [13]: Active
- Activity [14]: Active
- Activity [15]: Active
- Activity [16]: Active
- Activity [17]: 45.6%
- Activity [18]: inactive
- Activity [19]: inactive
- Activity [20]: inactive
- Activity [21]: inactive
- Activity [22]: Active
- Activity [23]: Active
- Activity [24]: Active
- Activity [25]: Active
- Activity [26]: Active
